For assay [1], the target named is Adenosine receptor A2a (Homo sapiens) (UniProt P29274). The assay is described as follows: Displacement of [3H]ZM2421385 from adenosine A2A receptor expressed in human HeLa cell membranes at 1 uM incubated for 30 mins by scintillation counting method. The conditions noted are these: Cell membrane. A general note: Displacement assays read how much labelled ligand stays bound in the presence of the test substance.

Assay [2] deals with T1, Adenosine receptor A1 (Homo sapiens) (UniProt P30542).
T1 sequence (whole entry): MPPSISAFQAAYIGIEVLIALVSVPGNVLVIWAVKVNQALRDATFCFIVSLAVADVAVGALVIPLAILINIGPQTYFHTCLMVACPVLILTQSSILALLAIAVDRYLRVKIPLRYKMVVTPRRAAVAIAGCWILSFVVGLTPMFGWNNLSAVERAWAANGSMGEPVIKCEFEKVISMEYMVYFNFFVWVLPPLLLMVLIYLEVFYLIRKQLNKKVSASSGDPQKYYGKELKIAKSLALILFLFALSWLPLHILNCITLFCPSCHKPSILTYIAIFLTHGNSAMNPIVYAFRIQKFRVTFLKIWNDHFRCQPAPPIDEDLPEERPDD
The assay is described as follows: Displacement of [3H]DPCPX from human adenosine A1 receptor expressed in CHO cell membranes at 1 uM incubated for 60 mins by scintillation counting method. The conditions noted are these: Cell membrane.

In assay [3] the target is T2, Adenosine receptor A2b (Homo sapiens) (UniProt P29275).
T2 sequence (whole entry): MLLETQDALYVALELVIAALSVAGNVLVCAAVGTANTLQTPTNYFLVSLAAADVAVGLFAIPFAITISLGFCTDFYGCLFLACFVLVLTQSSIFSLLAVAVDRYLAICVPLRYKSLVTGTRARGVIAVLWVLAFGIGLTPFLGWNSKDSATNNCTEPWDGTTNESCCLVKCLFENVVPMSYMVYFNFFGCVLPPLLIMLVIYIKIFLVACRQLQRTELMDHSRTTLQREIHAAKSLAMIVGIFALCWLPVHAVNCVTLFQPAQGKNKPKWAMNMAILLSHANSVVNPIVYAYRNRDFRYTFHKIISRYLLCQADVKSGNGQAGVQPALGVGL
In words: Displacement of [3H]DPCPX from human adenosine A2B receptor expressed in HEK293 cell membranes at 1 uM incubated for 30 mins by scintillation counting method. The conditions noted are these: Cell membrane.

Assay [4] concerns the target T3, Adenosine receptor A3 (Homo sapiens) (UniProt P0DMS8).
T3 sequence (whole entry): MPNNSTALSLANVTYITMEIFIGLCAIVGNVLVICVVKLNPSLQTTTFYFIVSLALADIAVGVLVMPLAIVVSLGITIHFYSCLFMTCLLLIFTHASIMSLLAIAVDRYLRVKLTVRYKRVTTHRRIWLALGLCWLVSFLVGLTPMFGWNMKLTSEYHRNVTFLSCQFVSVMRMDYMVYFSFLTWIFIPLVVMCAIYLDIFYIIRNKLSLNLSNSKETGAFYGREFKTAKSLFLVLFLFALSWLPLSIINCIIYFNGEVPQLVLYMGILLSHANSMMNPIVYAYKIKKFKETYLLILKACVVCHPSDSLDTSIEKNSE
In words: Displacement of [3H]NECA from adenosine A3 receptor expressed in human HeLa cell membranes at 1 uM incubated for 180 mins by scintillation counting method. To be noted: Cell membrane. Put shortly: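 hA3AR in HeLa membranes (3 pmol/mg protein) with 10 nM [3H]NECA (KD 8.7 nM); nonspecific binding with 100 μM R-PIA; incubated 180 min at 25 °C, washed, filtered, radioactivity counted.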

For assay [5], the target named is T4, Adenosine receptor A2b (Homo sapiens, UniProt P29275).
T4 sequence (P29275 whole entry): T2 sequence (whole entry)
In words: Displacement of [3H]DPCPX from human adenosine A2B receptor expressed in HEK293 cell membranes incubated for 30 mins by scintillation counting method. Also on record: species or system Cell membrane.

Sequence of Adenosine receptor A2a (Homo sapiens) (P29274 whole entry): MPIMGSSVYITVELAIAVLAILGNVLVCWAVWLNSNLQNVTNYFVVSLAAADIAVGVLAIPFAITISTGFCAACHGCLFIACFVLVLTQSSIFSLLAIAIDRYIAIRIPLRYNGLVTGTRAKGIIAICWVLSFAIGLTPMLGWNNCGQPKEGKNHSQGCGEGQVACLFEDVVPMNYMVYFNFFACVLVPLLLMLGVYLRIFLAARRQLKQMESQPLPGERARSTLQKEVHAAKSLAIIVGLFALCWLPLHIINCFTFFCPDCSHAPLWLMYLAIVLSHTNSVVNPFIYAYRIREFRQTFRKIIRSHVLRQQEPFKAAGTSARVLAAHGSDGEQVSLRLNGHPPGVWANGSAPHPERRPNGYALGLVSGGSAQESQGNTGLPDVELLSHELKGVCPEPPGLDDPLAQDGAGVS

A word on the inhibition: it is the relative decrease from the control value, in per cent. As to `CC1=C(C(=O)OCC(C)C)C(c2ccco2)NC(=O)N1C` (racemic), the inhibition in assay [1] came out at 3%; in assay [2], 13%; in assay [3], 4%; in assay [4] it was 23%.

For the compound `CCSC(=O)C1=C(C)NC(=O)NC1c1cccs1` (racemic), the inhibition in assay [1] is 8%; in assay [2], 6%; in assay [3] it was 1%; in assay [4] it was 1%.

As to `CC1=C(C(=O)OCC(C)C)C(c2ccsc2)NC(=S)N1` (racemic), the inhibition in assay [1] turned out to be 1%; in assay [2], 8%; in assay [3] it was 15%; in assay [4], 2%.

As for `CCC(CC)OC(=O)C1=C(C)NC(=O)NC1c1ccco1` (racemic), the inhibition in assay [1] is 3%; in assay [2] it was 2%; in assay [3] it was 35%; in assay [4], 1%.

On to `CCN(CC)C(=O)C1=C(C)NC(=O)NC1c1ccco1` (racemic), for which the inhibition is 9% in assay [1], 11% in assay [2], 31% in assay [3] and 19% in assay [4].

On to `CCCOC(=O)C1=C(C)N(C)C(=O)NC1c1ccoc1` (racemic), for which the inhibition in assay [1] turned out to be 1%; in assay [2], 1%; in assay [3], 2%; in assay [4] it was 16%.

Turning to `COC(=O)C1=C(C)NC(=S)NC1c1ccsc1` (racemic), the inhibition is 1% in assay [1], 3% in assay [2], 38% in assay [3] and 3% in assay [4].

As to `CC1=C(C(=O)OCc2ccccc2)C(c2ccco2)NC(=S)N1` (racemic), the inhibition in assay [1] is 12%; in assay [2] it was 32%; in assay [3] (filed as antagonist), 41%; in assay [4], 4%.

For the compound `CC1=C(C(=O)NC(C)C)C(c2ccoc2)NC(=O)N1` (racemic), the inhibition in assay [1] was found to be 1%; in assay [2], 1%; in assay [3], 3%; in assay [4] it was 3%.

As to `CC1=C(C(=O)OC(C)(C)C)C(c2ccoc2)NC(=O)N1C` (racemic), the inhibition in assay [1] came out at 16%; in assay [2], 21%; in assay [3] it was 16%; in assay [4] it was 12%.

For `CCNC(=O)C1=C(C)NC(=O)NC1c1ccoc1` (racemic), the inhibition in assay [1] stood at 2%; in assay [2], 1%; in assay [3], 2%; in assay [4], 1%.

Consider `CC(=O)C1=C(C)NC(=O)NC1c1ccoc1` (racemic), for which the inhibition in assay [1] came to 1%; in assay [2], 6%; in assay [3], 15%; in assay [4], 2%.

Take `CC1=C(C(=O)OC2CCCCC2)C(c2ccsc2)NC(=O)N1` (racemic): the inhibition was determined as 2% in assay [1], 8% in assay [2], 4% in assay [3] and 1% in assay [4].

Take `CC1=C(C(=O)SC(C)C)C(c2cccs2)NC(=O)N1` (racemic): the inhibition in assay [1], in assay [2], in assay [3] and in assay [4] was 1% in each case.

Broadly, the Ki is a measure of affinity in units of concentration, obtained from inhibition or displacement. A low value points to higher affinity. Take `CCOC(=O)C1=C(C)N=C(S)NC1c1cccs1` (racemic): the affinity in assay [5], expressed as Ki, was 3250 nM.

Regarding `CC1=C(C(=O)OC2CCCCC2)C(c2ccoc2)NC(=O)N1` (racemic), the inhibition in assay [1] was 3%; in assay [2] it was 15%; in assay [3] it was 4%; in assay [4] it was 1%.

In the case of `CCCOC(=O)C1=C(C)N(C)C(=O)NC1c1cccs1` (racemic), the inhibition in assay [1] was 1%; in assay [2] it was 9%; in assay [3], 1%; in assay [4], 4%.

Turning to `CC1=C(C(=O)OC(C)(C)C)C(c2ccsc2)NC(=O)N1` (racemic), the inhibition was determined as 5% in assay [1], 15% in assay [2], 47% in assay [3] (filed as antagonist) and 1% in assay [4].

Turning to `CC1=C(C(=O)OC(C)(C)C)C(c2ccsc2)NC(=O)N1C` (racemic), the inhibition was determined as 1% in assay [1], 18% in assay [2], 35% in assay [3] and 14% in assay [4].

Regarding `CCOP(=O)(OCC)C1=C(C)NC(=O)NC1c1cccs1` (racemic), the inhibition was determined as 5% in assay [1], 2% in assay [2], 7% in assay [3] and 5% in assay [4].

As for `CC1=C(C(=O)OC(C)C)C(c2ccsc2)NC(=S)N1` (racemic), the Ki in assay [5] was determined as 315 nM.

As to `CC1=C(C(=O)OC2CCCCC2)C(c2ccco2)NC(=O)N1` (racemic), the inhibition in assay [1] stood at 5%; in assay [2], 1%; in assay [3], 1%; in assay [4] it was 4%.

In the case of `CC1=C(C(=O)OCc2ccccc2)C(c2cccs2)NC(=S)N1` (racemic), the inhibition is 63% in assay [1], 34% in assay [2], 45% in assay [3] (filed as antagonist) and 24% in assay [4].

Consider `CC1=C(C(=O)OC(C)(C)C)C(c2cccs2)NC(=S)N1` (racemic), for which the inhibition stood at 7% in assay [1], 22% in assay [2], 26% in assay [3] and 22% in assay [4].

On to `COC(=O)C1=C(C)N(C)C(=O)NC1c1ccco1` (racemic), for which the inhibition worked out at 1% in assay [1], 45% in assay [2], 31% in assay [3] and 9% in assay [4].

As for `CC1=C(C(=O)NC(C)C)C(c2ccsc2)NC(=O)N1` (racemic), the inhibition in assay [1] amounted to 1%; in assay [2], 8%; in assay [3] it was 3%; in assay [4], 1%.

With `COC(=O)C1=C(C)NC(=S)NC1c1ccoc1` (racemic), the inhibition in assay [1] was 1%; in assay [2], 25%; in assay [3] (filed as antagonist), 48%; in assay [4] it was 3%.

On to `CC1=C(C(=O)OCc2ccccc2)C(c2ccsc2)NC(=O)N1` (racemic), for which the inhibition in assay [1] worked out at 21%; in assay [2] it was 57%; in assay [3] (filed as antagonist), 44%; in assay [4] it was 25%.

Turning to `CC1=C(C(=O)OCC(C)C)C(c2ccoc2)NC(=S)N1` (racemic), the inhibition in assay [1] was found to be 35%; in assay [2], 12%; in assay [3] it was 1%; in assay [4] it was 1%.

Take `CCC(CC)OC(=O)C1=C(C)NC(=O)NC1c1cccs1` (racemic): the inhibition in assay [1] came out at 4%; in assay [2] it was 13%; in assay [3] it was 6%; in assay [4], 1%.

For the compound `CC1=C(C(=O)OCC(C)C)C(c2cccs2)NC(S)=N1` (racemic), the inhibition worked out at 2% in assay [1], 1% in assay [2], 12% in assay [3] and 4% in assay [4].

As for `CCCC(=O)C1=C(C)NC(=O)NC1c1cccs1` (racemic), the inhibition in assay [1] was 23%; in assay [2], 2%; in assay [3] it was 9%; in assay [4], 2%.

For the compound `CC1=C(C(=O)OCc2ccccc2)C(c2cccs2)NC(=O)N1C` (racemic), the inhibition in assay [1] worked out at 3%; in assay [2] it was 50%; in assay [3] (filed as antagonist), 50%; in assay [4] it was 18%.

As to `CCSC(=O)C1=C(C)NC(=O)NC1c1ccoc1` (racemic), the inhibition in assay [1] stood at 1%; in assay [2] it was 3%; in assay [3] it was 1%; in assay [4], 1%.

For the compound `CCNC(=O)C1=C(C)NC(=O)NC1c1ccsc1` (racemic), the inhibition in assay [1] was 17%; in assay [2], 3%; in assay [3], 1%; in assay [4], 1%.

(Values after ChEMBL document CHEMBL4765483 (J Med Chem, 2021).)
